Source: paper PMC3580291 (Cell Calcium, 2013)
Read-outs that look alike come from different tables or passages of the source.

Assays:
Orai2 = details: high concentrations (50 μM), compared with Orai1; cited from earlier work
Orai1 currents = details: cited from earlier work
CRAC currents = details: cited from earlier work
Orai3 = details: cited from earlier work
STIM1/Orai1 currents = STIM1/Orai1 currents (Homo sapiens, UniProt Q96D31); assay: whole-cell patch-clamp of STIM1-mediated Orai1 currents in HEK293 cells; assay type: cell-based; details: for inhibition of maximally activated STIM1/Orai1 currents: whole cell inward current at −74 mV, HEK293; for kinetics of Orai1 current inhibition, slower than La^3+: relative to La^3+; for recovery of Orai1 currents upon wash-out: after full block by 10 μM, 4–5 min wash-out with 10 mM Ca^2+ solution
Outline: (§1)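 HEK293 cells transfected with CFP-STIM1 plus YFP-Orai construct and recorded 24 h later. Whole-cell patch clamp at 20–24 °C with passive store depletion via a pipette containing (mM) 145 Cs methanesulfonate, 20 EGTA, 3.5 MgCl2, 8 NaCl, 10 HEPES, pH 7.2. Bath contained 10 mM CaCl2, pH 7.4. Ramps from −90 to +90 mV over 1 s, every 5 s, from 0 mV holding. Inward current taken at −74 mV. Leak correction used the initial trace or post-10 μM La3+ trace.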

[1] = tested on: interleukin-2 (IL-2) production in lymphocytes; details: cited from earlier work
[2] = tested on: CRAC/SOC currents in RBL cells; details: 30 μM; cited from earlier work
STIM1/Orai3 currents = STIM1/Orai3 currents (Homo sapiens, UniProt Q9BRQ5); assay: whole-cell patch-clamp of STIM1-mediated Orai3 currents in HEK293 cells; assay type: cell-based; details: for inhibition of maximally activated STIM1/Orai3 currents: 10 μM, whole cell inward current at −74 mV, HEK293; for recovery of Orai3 currents upon wash-out: after full block by 10 μM, 4–5 min wash-out with 10 mM Ca^2+ solution
Outline: as §1

[3] = tested on: endogenous CRAC channels of RBL-2H3 cells; assay: whole-cell patch-clamp of endogenous CRAC currents in RBL-2H3 cells; assay type: cell-based, rat; details: 10 μM; passive store-depletion; −74 mV
Outline: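 RBL-2H3 cells grown in RPMI 1640 with 10% FBS, 1% penicillin–streptomycin and 1% L-glutamine at 37 °C, 5% CO2. Endogenous CRAC current activated by passive store depletion (20 mM EGTA pipette) in whole-cell mode. Inward current at −74 mV followed during perfusion of 10 μM test compound, with 10 μM La3+ as reference.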

[4] = biological target: STIM1-CFP/Orai1-YFP interaction (Homo sapiens, UniProt Q13586+Q96D31); assay: confocal FRET microscopy of STIM1/Orai1 coupling; assay type: cell-based; details: 10 μM after store-depletion by thapsigargin; HEK cells
Outline: (§2)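 HEK293 cells transfected with CFP/YFP-tagged STIM1 and/or Orai1 and imaged 24 h later by confocal FRET microscopy with 457/488/514 nm laser lines. CFP, FRET and YFP images used about 900–1500 ms illumination. Crosstalk and cross-excitation factors were set per construct daily. Pixelwise corrected FRET (NFRET) was computed after background subtraction, limited to CFP:YFP molar ratio 1:10–10:1. Data given as mean ± S.E.M.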

[5] = biological target: STIM1/Orai1 D110/112/114A (Homo sapiens, UniProt Q96D31, D110A/D112A/D114A); assay type: cell-based; details: 10 μM
[6] = biological target: 2-APB stimulated Orai3 currents (Homo sapiens, UniProt Q9BRQ5); assay: whole-cell patch-clamp of 2-APB stimulated Orai3 currents; assay type: cell-based
L-type Ca^2+ channels = L-type Ca^2+ channels (Homo sapiens, UniProt Q13936); assay: whole-cell patch-clamp of L-type Ca2+ channel expressing HEK293 cells; assay type: cell-based; details: 10 μM
rat-TRPV6 channels = rat-TRPV6 channels (Rattus norvegicus, UniProt Q9R186); assay: whole-cell patch-clamp of TRPV6 expressing HEK293 cells; assay type: cell-based; details: 10 μM, −74 mV
[7] = biological target: CFP-STIM1/YFP-STIM1 oligomerization (Homo sapiens, UniProt Q13586); assay: confocal FRET microscopy of STIM1 oligomerization; assay type: cell-based; details: 10 μM applied 5 min before store-depletion with 2 μM thapsigargin
Outline: as §2

STIM1/Orai1 E106D = STIM1/Orai1 E106D (Homo sapiens, UniProt Q96D31, E106D); assay: whole-cell patch-clamp of STIM1-activated Orai1 E106D pore mutant currents; assay type: cell-based
Outline: as §1

human lung mast cells = details: 3 μM; cited from earlier work
CaV1.2 (L-type) = CaV1.2 (L-type) (Homo sapiens, UniProt Q13936); assay: selectivity profile, over-expressed ion channel; assay type: cell-based; details: Activity (IC50), antagonistic action; Human CaV1.2 (L-type)
HEK293 cells = assay type: cell-based
[8] = tested on: STIM1 clustering in smooth muscle cells; details: cited from earlier work
RBL mast cells = details: read-out: IC50 on RBL mast cells; cited from earlier work

Sequence of STIM1/Orai1 currents (Q96D31 whole entry): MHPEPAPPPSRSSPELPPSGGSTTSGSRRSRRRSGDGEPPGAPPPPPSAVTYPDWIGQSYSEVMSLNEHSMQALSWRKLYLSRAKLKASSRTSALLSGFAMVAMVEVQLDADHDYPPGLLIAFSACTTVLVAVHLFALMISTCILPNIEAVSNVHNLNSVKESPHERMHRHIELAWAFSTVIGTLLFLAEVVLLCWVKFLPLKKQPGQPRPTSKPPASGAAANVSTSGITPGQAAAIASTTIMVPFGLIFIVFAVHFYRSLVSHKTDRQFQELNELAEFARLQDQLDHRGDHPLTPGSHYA
Sequence of STIM1/Orai1 currents (Q13586 23-685 partner): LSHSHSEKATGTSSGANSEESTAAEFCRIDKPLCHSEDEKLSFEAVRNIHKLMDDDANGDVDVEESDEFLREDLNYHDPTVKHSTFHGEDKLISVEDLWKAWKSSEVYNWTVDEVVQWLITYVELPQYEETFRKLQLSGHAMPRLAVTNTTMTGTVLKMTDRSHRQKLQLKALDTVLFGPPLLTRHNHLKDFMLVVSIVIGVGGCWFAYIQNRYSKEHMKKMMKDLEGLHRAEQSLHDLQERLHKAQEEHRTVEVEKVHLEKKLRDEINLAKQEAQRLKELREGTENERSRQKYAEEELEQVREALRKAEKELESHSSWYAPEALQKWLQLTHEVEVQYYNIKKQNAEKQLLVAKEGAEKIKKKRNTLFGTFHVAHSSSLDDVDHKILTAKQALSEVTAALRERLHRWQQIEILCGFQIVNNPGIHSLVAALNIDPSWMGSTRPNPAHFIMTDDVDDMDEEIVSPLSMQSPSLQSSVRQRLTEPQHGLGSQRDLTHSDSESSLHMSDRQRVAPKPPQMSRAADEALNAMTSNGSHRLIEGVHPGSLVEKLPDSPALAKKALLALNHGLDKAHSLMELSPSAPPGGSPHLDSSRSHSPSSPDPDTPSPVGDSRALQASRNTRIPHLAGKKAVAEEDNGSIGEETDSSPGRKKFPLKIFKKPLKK
Sequence of rat-TRPV6 channels (Q9R186 41-767): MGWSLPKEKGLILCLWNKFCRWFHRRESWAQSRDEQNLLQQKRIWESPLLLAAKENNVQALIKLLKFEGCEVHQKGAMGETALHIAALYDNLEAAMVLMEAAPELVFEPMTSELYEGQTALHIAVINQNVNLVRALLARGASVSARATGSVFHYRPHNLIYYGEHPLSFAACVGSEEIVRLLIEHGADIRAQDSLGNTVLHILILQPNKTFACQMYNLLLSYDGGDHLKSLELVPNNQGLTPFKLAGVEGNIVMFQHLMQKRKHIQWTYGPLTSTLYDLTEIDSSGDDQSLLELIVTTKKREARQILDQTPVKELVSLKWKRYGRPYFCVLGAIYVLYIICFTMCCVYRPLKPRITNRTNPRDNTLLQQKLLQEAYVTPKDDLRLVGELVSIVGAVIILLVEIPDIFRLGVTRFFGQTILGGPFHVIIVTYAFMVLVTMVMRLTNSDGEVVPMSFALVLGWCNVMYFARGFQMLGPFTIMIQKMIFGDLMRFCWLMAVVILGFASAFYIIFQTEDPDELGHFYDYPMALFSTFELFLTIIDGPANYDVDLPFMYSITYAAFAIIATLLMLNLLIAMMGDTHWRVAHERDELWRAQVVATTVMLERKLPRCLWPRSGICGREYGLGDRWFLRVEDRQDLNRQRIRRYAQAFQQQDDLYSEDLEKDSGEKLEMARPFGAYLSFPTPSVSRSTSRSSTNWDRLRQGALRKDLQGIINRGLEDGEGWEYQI
Sequence of STIM1/Orai1 E106D (Q96D31 whole entry E106D): as the sequence (Q96D31 whole entry) above, with E106D counted along it
Sequence of STIM1/Orai1 E106D (Q13586 23-685 partner): as the sequence (Q13586 23-685 partner) above
Sequence of STIM1/Orai1 D110/112/114A (Q96D31 whole entry D110A/D112A/D114A): as the sequence (Q96D31 whole entry) above, with D110A, D112A, D114A counted along it
Sequence of STIM1/Orai1 D110/112/114A (Q13586 23-685 partner): as the sequence (Q13586 23-685 partner) above
Sequence of STIM1-CFP/Orai1-YFP interaction (Q96D31 whole entry): as the sequence (Q96D31 whole entry) above
Sequence of STIM1-CFP/Orai1-YFP interaction (Q13586 23-685): as the sequence (Q13586 23-685 partner) above
Sequence of CFP-STIM1/YFP-STIM1 oligomerization (Q13586 23-685): as the sequence (Q13586 23-685 partner) above
Sequence of CFP-STIM1/YFP-STIM1 oligomerization (Q13586 23-685): as the sequence (Q13586 23-685 partner) above

## NCCOB(c1ccccc1)c1ccccc1 [2-APB, 2-aminoethoxydiphenylborate]
Orai2
  effect on over-expressed Orai2: less sensitive
Orai1 currents; high concentrations (50 μM)
  effect on over-expressed Orai1: robust block
Orai1 currents; higher concentrations (>40 μM)
  effect on Orai1 currents: inhibit
Orai1 currents; low concentrations (5 μM)
  effect on Orai1 currents: enhance
CRAC currents; concentrations higher than 10 μM
  effect on CRAC currents: completely blocked
CRAC currents; low concentrations (1–5 μM)
  effect on CRAC currents: enhanced
Orai3; 75 μM, independent of STIM1
  effect on Orai3 currents: robust current stimulation
Orai3
  effect on over-expressed Orai3: robustly stimulated
STIM1/Orai1 currents; 75 μM
  effect on STIM1/Orai1 currents: transient stimulation followed by a complete inhibition

## Cc1nnsc1C(=O)Nc1ccc(-n2nc(C(F)(F)F)cc2C(F)(F)F)cc1 [BTP2]
[1]
  effect on interleukin-2 (IL-2) production in lymphocytes: potently blocks

## CC/C(=C(/CC)c1ccc(O)cc1)c1ccc(O)cc1 [DES, diethylstilbestrol, reference compound]
[2]
  block of CRAC/SOC currents in RBL cells: effective block
STIM1/Orai1 currents; 10 μM (Fig. 2B)
  time to full blockade of STIM1-activated Orai1 currents: ≤ 50 s
STIM1/Orai1 currents; 10 μM
  inhibition of maximally activated STIM1/Orai1 currents: full and rapid blockade

## O=C(Nc1ccn(Cc2ccccc2Oc2ccccc2)n1)c1c(F)cccc1F [GSK-5503A, 2,6-difluoro-N-(1-(2-phenoxybenzyl)-1H-pyrazol-3-yl)benzamide]
STIM1/Orai3 currents
  inhibition of maximally activated STIM1/Orai3 currents: fully inhibited
  recovery of Orai3 currents upon wash-out: not readily reversible
STIM1/Orai1 currents; 10 μM
  kinetics of Orai1 current inhibition, slower than La^3+: 2.5 fold
  inhibition of maximally activated STIM1/Orai1 currents: complete Orai1 current inhibition
STIM1/Orai1 currents
  recovery of Orai1 currents upon wash-out: not readily reversible

## O=C(Nc1ccn(Cc2ccc(O)cc2C(F)(F)F)n1)c1c(F)cccc1F [GSK-7975A, 2,6-difluoro-N-(1-(4-hydroxy-2-(trifluoromethyl)benzyl)-1H-pyrazol-3-yl)benzamide]
[3]
  inhibition of RBL CRAC currents: fully blocked
[4]
  effect on FRET plateau representing STIM1/Orai1 interaction: did not significantly alter
[5]
  inhibition of STIM1-activated Orai1 D110/112/114A currents: substantial inhibition almost comparable to that of wild-type Orai1
[6]; 10 μM, 75 μM 2-APB
  inhibition of maximally 2-APB stimulated Orai3 currents: totally ineffective
[6]; 100 μM
  inhibition of maximally 2-APB activated Orai3 currents: full inhibition
[6]; read-out: inhibition of maximally 2-APB activated Orai3 currents
  inhibition at 50 µM: 50%
L-type Ca^2+ channels
  inhibition of L-type Ca^2+ channel currents: moderate inhibition
rat-TRPV6 channels
  inhibition of TRPV6 currents: completely inhibited
STIM1/Orai3 currents
  Hill coefficient, inhibition of Orai3 currents: ~1
  inhibition of maximally activated STIM1/Orai3 currents: fully inhibited
  recovery of Orai3 currents upon wash-out: not readily reversible
[7]
  effect on FRET increase (STIM1 oligomerization) upon store-depletion: unaffected
STIM1/Orai1 E106D; 10 μM
  inhibition of STIM1-activated Orai1 E106D currents: no inhibition
STIM1/Orai1 E106D; 100 μM
  inhibition of STIM1-mediated Orai1 E106D currents: substantially but not fully restored the inhibitory effect
STIM1/Orai1 currents
  Hill coefficient, inhibition of Orai1 currents: ~1
  recovery of Orai1 currents upon wash-out: not readily reversible
STIM1/Orai1 currents; 3 μM (Suppl. Fig. 1)
  effect on Ca^2+-induced fast inactivation of STIM1/Orai1: did not significantly increase inactivation
STIM1/Orai1 currents; 10 μM intracellular application, data not shown
  inhibition of CRAC currents upon intracellular application: slight inhibition
STIM1/Orai1 currents; 10 μM, Na^+ as main charge carrier
  inhibition of STIM1/Orai1 monovalent currents in divalent free (DVF) solution: fully blocked
STIM1/Orai1 currents; 10 μM
  kinetics of Orai1 current inhibition, slower than La^3+: 2.5 fold
  inhibition of maximally activated STIM1/Orai1 currents: complete Orai1 current inhibition
Human lung mast cells
  Ca^2+ influx in human lung mast cells: significantly reduced
  release of inflammatory mediators from human lung mast cells: significantly reduced
CaV1.2 (L-type)
  IC50: ~8 µM
HEK293 cells; 10 μM pre-incubation, stimulation by carbachol (CCH) or BHQ
  amount of Ca^2+ released from ER stores: not markedly altered
HEK293 cells; pre-incubation with 10 μM, Fura-2
  inhibition of endogenous store-operated Ca^2+ entry of HEK293 cells: substantially inhibited

## [La+3] [La^3+, reference compound]
L-type Ca^2+ channels
  inhibition of L-type Ca^2+ channel currents: fully blocked
rat-TRPV6 channels
  inhibition of TRPV6 currents: fully blocked
STIM1/Orai1 currents; 10 μM
  inhibition of maximally activated STIM1/Orai1 currents: complete inhibition

## COc1ccc(OC)c(-c2ccc(NC(=O)c3ccncc3F)cc2)c1 [Synta-66, N-(2′,5′-dimethoxy-[1,1′-biphenyl]-4-yl)-3-fluoroisonicotinamide, reference compound]
[8]
  interference with STIM1 clustering: does not interfere with STIM1 clustering
STIM1/Orai3 currents
  inhibition of maximally activated STIM1/Orai3 currents: inhibited Orai3 currents at a similar rate to the GSK compounds
RBL mast cells
  IC50: 1 to 3 µM
STIM1/Orai1 currents; 10 μM
  inhibition of maximally activated STIM1/Orai1 currents: reduced Orai1 currents
